RBBP9 inh – human RBBP9 hydrolase inhibition. O75884. recombinant RBBP9, FP-Rh probe fluorescence polarization. inhibition, % at 7.94 µM. actives 0.2% (n = 220,000);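 active means inhibition above the campaign mean of all tested compounds plus 3 SD, cut at about 14% in these data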
Target sequence (O75884 whole entry, looked up): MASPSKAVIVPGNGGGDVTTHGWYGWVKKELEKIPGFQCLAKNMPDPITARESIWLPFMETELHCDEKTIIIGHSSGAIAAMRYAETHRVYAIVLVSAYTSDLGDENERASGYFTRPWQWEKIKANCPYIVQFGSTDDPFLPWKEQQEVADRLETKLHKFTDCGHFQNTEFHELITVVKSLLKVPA
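system = RBBP9 protein | input = RBBP9 at 2.5 µM in dispensed solution, before mixing | measured by = fluorescence polarization (mP), excitation 525 nm, emission 598 nm | incubation = enzyme-compound preincubation 30 min, then probe labeling 45 min, 25 °C | buffer or medium = Tris-NaCl-Pluronic buffer, pH 8.0 | compound = single dose 7.94 µM | also added = FP-Rh probe, 375 nM dispensing solution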
HTRA1 inhibitor – inhibitors of human serine peptidase HTRA1; actives 0.5% (n = 340,000); Q92743; inhibition, % at 5.96 µM; recombinant HTRA1, FP-rhodamine activity-based probe, fluorescence polarization; in the data active means inhibition above about 36%
mABHD4 FP – ABHD4 (mouse) inhibition, primary FP screen. inhibition, % at 8.92 µM. Q8VD66. AID 720543. purified mABHD4, FP-Rh probe fluorescence polarization. actives 0.54% (n = 370,000);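 active means inhibition exceeding the mean over every tested compound plus 3 SD, cut at about 30% in these data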
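Assay system: mABHD4 protein; medium: HEPES pH 7.0, NaCl, Pluronic buffer; dosing: 8.92 µM, single dose; schedule: 45 min + 60 min at 25 °C; signal: FP readout, ex 525 nm / em 598 nm; read-out: normalized percent inhibition of probe labeling; repeats: single replicate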
SIAE inh – inhibitors of human sialic acid acetylesterase SIAE. Q9HAT2. SIAE FP-Rh probe binding, fluorescence polarization. inhibition, % at 9.66 µM. actives 0.69% (n = 370,000);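 active means inhibition above a cutoff: mean of compounds within the control limits plus 3 SD of those, cut at about 17% in these data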
mABHD4 conf – ABHD4 (mouse) inhibition, FP confirmation | inhibition, % at 8.92 µM | shares compounds with mABHD4 FP | purified mABHD4, FP-Rh probe fluorescence polarization | AID 720658 | actives 55% (n = 1,800);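 active means mean inhibition across replicates above the hit cutoff set in the primary screen, cut at about 30% in these data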
SIAE confirm – confirmation of human SIAE inhibitors; SIAE FP-Rh activity-based probe, fluorescence polarization; shares compounds with SIAE inh; actives 13% (n = 2,300); inhibition, % at 9.66 µM;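 active means mean inhibition of the replicates above the hit cutoff set in the primary screen, cut at about 17% in these data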;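 further: inhibitors lower polarization as more probe stays unbound to SIAE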
Large screens that a line does not name were inactive (follow-up assays come after a bar, where shown); ! = not confirmed by another sample. Hits are enriched below; roughly 1.4% of the tested compounds scored in any of these assays.

Nc1nc(-c2ccc(NC(=O)c3ccco3)cc2)cs1	none (no result: RBBP9 inh)
COc1ccc(Br)cc1CSC(=N)N	none
Nc1[nH]c(C(=O)c2ccccc2)c(-c2ccc(Br)cc2)c1C(=O)NCCc1c[nH]c2ccccc12	none (no result: RBBP9 inh, HTRA1 inhibitor)
CCc1ccc(CNCC(=O)N2CCC3(CC2)OCCO3)s1	none (no result: RBBP9 inh, HTRA1 inhibitor)
COc1ccc(-c2nc3cc(C)ccn3c2NCc2ccc3c(c2)OCO3)cc1	none
CCOC(=O)C1CCN(C(=O)COC(=O)c2ccc([N+](=O)[O-])o2)CC1	none (no result: RBBP9 inh)
CC(NC(=O)Nc1ccc(O)cc1)(C(F)(F)F)C(F)(F)F	mABHD4 FP 65.9, SIAE inh 26.2 | mABHD4 conf inactive | SIAE confirm inactive
O=C1NN(c2cccc(Br)c2)C(=O)/C1=C\c1ccc(O)cc1	mABHD4 FP 36.6, SIAE inh 19.3 (no result: RBBP9 inh) | mABHD4 conf 41.0 | SIAE confirm inactive
COC(=O)c1ccc(CC(=O)c2c(C)cc(O)cc2O)o1	mABHD4 FP 38.2, SIAE inh 24.2 | mABHD4 conf inactive | SIAE confirm inactive
CCCCNc1c(-c2ccc(OC)c(SC(C)CC)c2)nc2cc(C)ccn12 (configuration not stated)	mABHD4 FP 44.2, SIAE inh 18.1! (no result: RBBP9 inh) | mABHD4 conf 64.8 | SIAE confirm inactive
Cc1cc(C(=O)OCC(=O)NC2CCCC2)c2ccccc2n1	none (no result: RBBP9 inh)
CCc1ccc(CCNC(=O)OCCCN2CCC3(CCC(C)CC3)C2=O)cc1 (configuration not stated)	none (no result: RBBP9 inh, HTRA1 inhibitor)
CCCc1nnc(SCc2ccc(OC)cc2)n1N	SIAE inh 18 | SIAE confirm inactive
Cc1ccc(NC(=O)CN2C(=O)S/C(=C/c3ccc(O)c([N+](=O)[O-])c3)C2=O)cc1C	mABHD4 FP 50.6, SIAE inh 24.9 | mABHD4 conf 62.9 | SIAE confirm inactive
Cc1ccc(NC(=O)NNS(=O)(=O)c2ccc(Br)cc2)cc1	none
CN1CCN(Cc2cccc3ncccc23)CC1CCO (configuration not stated)	none (no result: RBBP9 inh)
CC(C)=CCN1CCN(CCC2=C(C)CCCC2(C)C)CC1CCO (configuration not stated)	none
O=C(c1cn(-c2ccccc2)nc1-c1ccc(F)cc1)N1CCOCC1	none
O=C(Nc1nnc(SCc2ccccn2)s1)C1CC(=O)N(c2ccc(F)cc2)C1 (configuration not stated)	none (no result: RBBP9 inh)
CCOC(=O)C1Nc2ccc(C(F)(F)F)cc2C2c3ccccc3CC12 (configuration not stated)	none (no result: RBBP9 inh)
O=C(CN1CCN(c2ccccc2O)CC1)NC(c1ccccc1)c1ccccc1	SIAE inh 18 | SIAE confirm inactive
Nc1ccc2ccc(O)cc2c1	mABHD4 FP 40.5, SIAE inh 19.4 (no result: RBBP9 inh) | mABHD4 conf 32.9 | SIAE confirm inactive
CC1=C([N+](=O)[O-])C(c2cccc(Br)c2)C2=C(N1)c1ccccc1C2=O (configuration not stated)	mABHD4 FP 29.7, SIAE inh 28.1 | mABHD4 conf 35.2 | SIAE confirm inactive
CC(C)(C)c1ccc(C(=O)N2CCC(C(=O)NCc3ccco3)CC2)cc1	SIAE inh 17 | SIAE confirm inactive
O=C(NC(=S)N1CCOCC1)c1cn(-c2ccccc2)nc1-c1ccc(F)cc1	SIAE inh 28 (no result: RBBP9 inh) | SIAE confirm inactive
COc1cc(NC(=O)c2cc3ccccc3cc2O)c(OC)cc1Cl	SIAE inh 18 | SIAE confirm inactive
COc1ccc(CCNc2ncnc3c2[nH]c2cc(OC)c(OC)cc23)cc1OC	SIAE inh 19 | SIAE confirm 26
COc1cccc2c1[C@H](/C=C/c1ccccc1)[C@@H]([C@H](O)COC(C)=O)OC2	none (no result: RBBP9 inh, HTRA1 inhibitor)
Cc1ccc(C2CC(=O)Oc3cc(O)ccc32)cc1 (configuration not stated)	mABHD4 FP 55.1, SIAE inh 19.3 | mABHD4 conf 43.9 | SIAE confirm inactive
COC(=O)[C@]12C[C@H](CC(=O)NCCCN3CCCC3=O)C(=O)N(CCc3ccc(OC)c(OC)c3)C1=C[C@H](C(C)(C)C)O[C@@H]2C	none (no result: RBBP9 inh, HTRA1 inhibitor)

Source: PubChem
